# Screening results (PubChem)
# A selection: hits, their analogues and other compounds. The true share with any hit is near 4.4%.
# EBI2 antag: EBI2 (human) antagonism | P32249 | EBI2 beta-arrestin recruitment, luminescence, 7a,25-OHC stimulated | inhibition, % at 5 µM | actives 0.81% (n = 360,000) | AID 651636; in the data active = inhibition above about 38%;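 note: enzyme fragment complementation signal reports receptor beta-arrestin coupling in cells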
# Target sequence (P32249 whole entry, looked up, the tested form may be a part): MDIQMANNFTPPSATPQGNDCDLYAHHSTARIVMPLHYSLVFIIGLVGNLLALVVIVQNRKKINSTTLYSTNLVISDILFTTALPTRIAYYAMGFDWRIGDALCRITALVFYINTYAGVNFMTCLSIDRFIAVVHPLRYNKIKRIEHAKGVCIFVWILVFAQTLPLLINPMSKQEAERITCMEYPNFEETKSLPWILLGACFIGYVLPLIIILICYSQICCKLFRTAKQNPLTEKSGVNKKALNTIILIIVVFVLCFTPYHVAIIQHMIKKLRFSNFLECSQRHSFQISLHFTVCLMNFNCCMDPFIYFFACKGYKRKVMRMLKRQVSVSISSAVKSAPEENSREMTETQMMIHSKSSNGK
# GRIN3A LBD mod: modulators (binders) of human NR3A ligand-binding domain. NR3A LBD differential scanning fluorimetry, Tm shift; 0% = protein alone, 100% = glycine-bound protein. Tm shift relative to glycine control, % at 25 µM. actives 2.5% (n = 340,000). AID 1259313;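 active = melting temperature shift of at least 10% of the positive control shift, at one fixed dose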
# MPTP block: inhibitors of mitochondrial permeability transition pore | AID 602449 | isolated mouse mitochondria, Ca2+ swelling absorbance, 30 min | inhibition, % at 10 µM | actives 1.4% (n = 360,000);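 active = inhibition of 50% or more, scaled per plate between neutral and stimulator controls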
# SENP1 FRET inh: inhibitors of human SENP1 SUMO protease catalytic domain. actives 0.21% (n = 360,000). recombinant SENP1 catalytic domain, CyPet-SUMO1-YPet FRET cleavage. Q9P0U3. inhibition, % at 10 µM;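 active = inhibition at least 30% at 10 µM, raw YFP signal under a set limit, fluorescence ratio 0.5 to 1.5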
# Target sequence (Q9P0U3 419-644 limits assumed): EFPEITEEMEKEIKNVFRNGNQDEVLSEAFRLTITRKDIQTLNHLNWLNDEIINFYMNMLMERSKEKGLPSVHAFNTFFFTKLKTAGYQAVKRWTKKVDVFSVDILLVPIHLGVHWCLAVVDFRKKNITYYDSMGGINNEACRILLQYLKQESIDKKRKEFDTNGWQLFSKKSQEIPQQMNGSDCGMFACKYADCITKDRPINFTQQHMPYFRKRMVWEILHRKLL
#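 material = recombinant human SENP1 catalytic domain, His6-tagged | quantity = 20 pM enzyme | reagent = 25 nM SUMO1 FRET substrate | compound dosing = 10 µM single point, 0.5% DMSO | timing = 50 min enzyme reaction, room temperature, light-protected | detection = FRET, CFP and YFP emission | control set = no-enzyme low, enzyme-DMSO high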
# MPTP counter: membrane potential counter-screen of mitochondrial pore inhibitors; shares compounds with MPTP block; isolated mitochondria, Rhodamine 123 fluorescence; inhibition, % at 10 µM; actives 78% (n = 5,000); AID 624504; in the data active = inhibition above about 22%
# MPTP swell DR: MPTP inhibition, dose response swelling confirmation. shares compounds with MPTP block. isolated mitochondria swelling, absorbance. IC50, µM. actives 58% (n = 780); in the data active = IC50 below about 20 µM
# MPTP counter DR: counter-screen for mitochondrial permeability transition pore inhibitors, dose response; shares compounds with MPTP block; isolated mitochondria counterscreen, fluorescence read-out; IC50, µM; actives 49% (n = 780); AID 651564; in the data active = IC50 below about 80 µM
# Hits are given with their value; . = inactive; / = no result shown; ! = not active in a repeat.
SMILES,EBI2 antag,GRIN3A LBD mod,MPTP block,SENP1 FRET inh,MPTP counter,others
N#CC1=C(SCC(=O)NC23CC4CC(CC(C4)C2)C3)NC(=O)C(C#N)C12CCCCC2 (stereo not drawn),.,12.1,79.7,.,87.3,
Cc1cccc(Nc2ncnc3ccc(Br)cc23)c1,.,.,.,.,/,
O=C(NNc1ccc([N+](=O)[O-])cn1)Nc1ccc(N=Nc2ccccc2)cc1,.,.,91,.,64,
O=C(Nc1cccc(C(F)(F)F)c1)Nc1nnc([C@H]2C[C@H](O)[C@@H](CO)O2)s1,.,/,.,.,/,
S=C(NCCC1=CCCCC1)Nc1ccc(Cl)cc1,.,.,91,.,90,
Cc1ccc(S(=O)(=O)Nc2c(NC3CCCCC3)c3ccccc3oc2=O)c(C)c1,.,.,.,.,/,
Cc1cc(NC(=O)Nc2cccc(C(F)(F)F)c2)n(C)n1,.,.,72.5,.,77.0,
Cc1ccc(C)c(NC(=O)C(Sc2nc3ccc(C)cc3[nH]2)c2ccccc2)c1 (stereo not drawn),.,.,84,.,92,
Cc1ccc(NS(=O)(=O)c2ccc(C(=O)N3CCN(S(=O)(=O)c4ccccc4)CC3)cc2)cc1,.,.,.,.,/,
O=C(O)Cc1sc(Nc2ccccc2)nc1-c1cccs1,.,.,.,.,/,
Cc1cc2c(NC(=O)Nc3ccc(C(C)(C)C)cc3)cccc2nn1,.,.,85.3,.,81.2,
O=C1CC(N2CCN(c3ccc(F)cc3)CC2)C(=O)N1c1ccc2c(c1)OCO2 (stereo not drawn),.,.,.,.,/,
CCC(Sc1nc2ccc(C)cc2[nH]1)C(=O)O (stereo not drawn),.,.,.,.,/,
Cc1c(Br)cc(C(=O)NC2CCCCC2)c(C)c1C,.,.,.,.,/,
O=C(Nc1ccccc1)Nc1cccc(C(F)(F)F)c1,.,26.6,96.5,.,97.5,
CC1(C(=O)Nc2cccc3c2CCCC3)CCN1C(=O)C1(c2ccc(Cl)cc2)CC1 (stereo not drawn),.,/,.,.,/,
C=C(C)CSc1cc(C)c(C#N)c2nc3ccccc3n12,.,.,53.9,.,56.4,
Nc1cc(N)nc(SCC(=O)NCc2ccc3c(c2)OCO3)n1,.,.,.,.,/,
COC(=O)c1sc(NC(=O)c2cc(-c3ccccc3)nc3ccccc23)c(C#N)c1C,.,21.2,66.2,.,69.7,
Cc1cccc(NC(=O)Nc2c(C)[nH]c(=O)[nH]c2=O)c1C,.,.,.,.,/,
C#CCOCCOCCOCCNc1nc(N2CCN(C(=O)[C@H]([C@@H](C)CC)n3cc([C@@H](N)CO)nn3)CC2)nc(N2CCN(C(=O)[C@H](CCCCN)n3cc([C@@H](N)C(C)CC)nn3)CC2)n1 (stereo partly drawn),.,.,.,.,/,
Cc1cc(C(=O)OCC(=O)Nc2c(F)cccc2F)c(C)n1-c1ccccc1,.,.,.,.,/,
C[C@H](CO)N1C[C@H](C)[C@H](CN(C)C(=O)c2cc(-c3ccccc3)on2)OCc2cnnn2CCCC1=O,.,/,.,.,/,
Clc1cccc(Nc2ncnc3ccc(Br)cc23)c1,.,.,90.7,.,73.5,
CCSCCc1nnc(NC(=O)Nc2cccc(C(F)(F)F)c2)s1,.,.,79.5,.,72.6,
SMILES,EBI2 antag,GRIN3A LBD mod,MPTP block,SENP1 FRET inh,MPTP counter,others
CN1CCN(c2nc(-c3ccccc3)nc(-c3ccccc3)c2C#N)CC1,.,.,68.8,.,.,MPTP swell DR=16.7;MPTP counter DR=.
CCc1ccc(-c2cc(C)no2)cc1S(=O)(=O)N1CCOc2ccccc21,.,.,.,.,/,
CC(C)C(NC(=O)c1ccc(C(C)(C)C)cc1)C(=O)Nc1cccc(S(N)(=O)=O)c1 (stereo not drawn),.,.,.,.,/,
COC(=O)c1sccc1NC(=O)c1cc(-c2ccc(C)cc2)nc2ccccc12,.,.,.,.,/,
Cc1[nH]n(-c2ncc(-c3ccc(Cl)cc3)s2)c(=O)c1C(c1ccc(Cl)cc1)C(C#N)C#N (stereo not drawn),.,17.1,97.9,.,.,
O=C(Cc1c(F)c(F)c(F)c(F)c1F)Nc1nc(-c2ccccc2)cs1,.,12,54,.,92,
Cc1ccc2nc(SC(C(=O)Nc3ccc(F)cc3)c3ccccc3)[nH]c2c1 (stereo not drawn),.,16,77,.,86,
O=C(NCc1ccc2c(c1)OCO2)c1cc(-c2cc(Cl)ccc2O)n[nH]1,.,11,64,.,62,
C#CCN1[C@@H]2CCN(C2)c2cc(Br)ccc2S1(=O)=O,.,.,.,.,/,
CC1CCCN(S(=O)(=O)c2ccc(C(=O)Nc3ccccc3-c3nc4ccccc4[nH]3)cc2)C1 (stereo not drawn),.,34.5,90.5,.,.,MPTP swell DR=7.15;MPTP counter DR=4.25
Cc1ccc(OC(F)F)c(NC(=O)Nc2cccc(C(F)(F)F)c2)c1,.,28.9,96.0,.,73.3,
CCn1nc(C(=O)NNC(=O)CCOc2cc(C)ccc2C)c2ccccc2c1=O,.,.,.,.,/,
Cc1ccccc1Cn1c(C)nc2ccccc21,.,.,101.2,.,89.0,
O=C(NCCCl)Nc1ccc(Cl)c([N+](=O)[O-])c1,.,.,81,.,93,
Fc1ccc(NC(=S)N2CCN(c3cccc(C(F)(F)F)c3)CC2)cc1,.,.,100.8,.,74.5,
CC(C)(C)S(=O)(=O)/C(C#N)=N/Nc1ccc(Cl)cc1,.,.,92,.,87,
CCOC(=O)c1cnc(SCC(=O)Nc2cc(OC)ccc2OC)nc1N,.,.,86.5,.,68.7,
O=C(c1cc2cc(F)ccc2[nH]1)N1CCCC(Nc2ccc(F)cc2)C1 (stereo not drawn),.,.,.,.,/,
COc1ccccc1NS(=O)(=O)c1ccc(O)cc1,.,.,.,.,/,
CN(C)S(=O)(=O)c1cccc(NC(=S)Nc2cc(Cl)cc(Cl)c2)c1,.,11.3,88.5,.,93.5,
CCOc1ccc(C(=O)OCC(=O)NCCCc2ccccc2)cc1,.,.,.,.,/,
Cc1cc(F)ccc1S(=O)(=O)Nc1ccccc1C(=O)Nc1ccccc1N1CCOCC1,.,.,78.3,.,89.3,
Brc1ccc2ncnc(NCc3ccccc3)c2c1,.,.,59.4,.,87.9,
O=C(Nc1cccc(C(F)(F)F)c1)C12CC3CC(CC(C3)C1)C2,.,.,63.6,.,42.5,
CC(C)Sc1cc(Cl)nc(NC(=O)Nc2ccccc2)n1,.,.,.,.,/,
SMILES,EBI2 antag,GRIN3A LBD mod,MPTP block,SENP1 FRET inh,MPTP counter,others
COc1cccc(S(=O)(=O)N(C)C[C@@H]2Oc3ncc(C#CCN(C)C)cc3C(=O)N([C@H](C)CO)C[C@H]2C)c1,.,/,.,.,/,
O=C(COc1ccc(Cl)cc1Br)N1CCN(S(=O)(=O)c2ccccc2)CC1,.,.,.,.,/,
CN1CCC2(CC1)Nc1nc(SCc3ccc(Cl)cc3)nn1C1=C2CN(C)CC1,.,.,63.4,.,.,MPTP swell DR=9.72;MPTP counter DR=.
O=C(NNC(=O)c1ccncc1)Nc1ccc(N=Nc2ccccc2)cc1,.,21,68,.,30,
O=C1SCCC1NS(=O)(=O)c1ccc([N+](=O)[O-])cc1 (stereo not drawn),.,.,.,.,/,
O=C(NCc1ccc2c(c1)CCO2)Nc1cccc(C(F)(F)F)c1,.,.,66.9,.,82.6,
Cc1cc(N2CCN(C)CC2)ccc1NC(=O)c1ccc(-c2ccc(Cl)cc2)o1,.,/,54,.,.,
CCOC(=O)c1sc(NC(=O)c2cc(-c3ccc(C)cc3)nc3ccccc23)c(C#N)c1C,.,.,88.5,.,77.9,
